Measured values taken from ChEMBL document CHEMBL3797175, “Discovery of 6-(difluoro(6-(4-fluorophenyl)-[1,2,4]triazolo[4,3-b][1,2,4]triazin-3-yl)methyl)quinoline as a highly potent and selective c-Met inhibitor” (Eur J Med Chem, 2016).
The source made the active and inactive calls. No cut-off for these calls is given here.

What was measured:
[1] = Oral bioavailability in Sprague-Dawley rat at 10 mg/kg administered as single dose; assay type: ADME, organism-based; conditions: in vivo
How it was run: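 Male Sprague-Dawley rats (n=3), single dose. IV 2 mg/kg in 1% DMA/9% Cremophor/90% saline; PO 10 mg/kg in 0.5% CMC-Na. For one compound, IV 10 mg/kg in DMSO/Tween 80/PEG40 and PO 10 mg/kg in 10% DMSO/5% Tween 80/85% saline.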

[2] = Selectivity ratio of IC50 for human AGS cells to IC50 for human EBC1 cells; assay type: ADME, cell-based
How it was run: (§1)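 Both IC50s in each ratio come from one proliferation assay. Cells were seeded and exposed the next day to a range of concentrations for 72 h, then read by SRB or MTT. IC50s were fitted by four-parameter concentration–response, with each concentration at least in triplicate and at least 2 experiments. BaF3/TPR-Met is murine pre-B BaF3 transfected with TPR-MET and puromycin-selected.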

[3] = Selectivity ratio of IC50 for human AGS cells to IC50 for human MKN45 cells; assay type: ADME, cell-based; how it was run: as §1
[4] = target: Receptor-type tyrosine-protein kinase FLT3 (Homo sapiens) (UniProt P36888); assay: Inhibition of recombinant FLT3 (unknown origin) using poly (Glu, Tyr) 4:1 as substrate at 1000 nM incubated for 60 mins by ELISA relative to control
How it was run: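 Recombinant tyrosine kinases assayed on wells precoated with poly(Glu,Tyr)4:1 (20 µg/mL). ATP 10 µmol/L in HEPES pH 7.4 buffer with MgCl2, MnCl2, Na3VO4 and DTT; compound in 1% DMSO, 1% DMSO as control. Reaction 60 min at 37 °C. Phosphotyrosine detected with PY99 and HRP anti-mouse, o-phenylenediamine, A490. Inhibition % relative to control; two experiments.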

[5] = target: TPR/MET fusion protein (Mus musculus) (UniProt P16056+F6ZDS4); assay: Inhibition of TPR-MET in mouse BAF3 cells assessed as reduction in AKT phosphorylation at Serine 473 at 10 nM after 1 hr by Western blot analysis; assay type: cell-based
How it was run: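 BaF3 stably expressing TPR-MET (puromycin-selected), grown with IL-3-conditioned medium. Treated 1 h at 37 °C, lysed in SDS sample buffer. 10% SDS-PAGE and immunoblot for phospho-c-Met, phospho-ERK1/2, phospho-AKT and totals; ECL detection.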

[6] = target: T1, Hepatocyte growth factor receptor (Homo sapiens, UniProt P08581); assay: Inhibition of c-Met in HGF stimulated human U87MG cells assessed as reduction in AKT phosphorylation at Serine 473 at 10 nM after 1 hr by Western blot analysis; assay type: cell-based; conditions: U-87MG ATCC
How it was run: (§2)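 U87MG cells serum-starved 24 h, treated 1 h at 37 °C, then stimulated with HGF 100 ng/mL for 15 min. Lysed in SDS buffer, run on 10% SDS-PAGE and immunoblotted for phospho-ERK1/2 and phospho-AKT; ECL detection.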

[7] = target: T1, Hepatocyte growth factor receptor; assay: Inhibition of c-Met in HGF stimulated human U87MG cells assessed as reduction in ERK phosphorylation at Threonine 202 at 10 nM after 1 hr by Western blot analysis; assay type: cell-based; conditions: U-87MG ATCC; how it was run: as §2
[8] = target: Tyrosine-protein kinase receptor TYRO3 (Homo sapiens, UniProt Q06418); assay: Inhibition of recombinant TYRO3 (unknown origin) using poly (Glu, Tyr) 4:1 as substrate incubated for 60 mins by ELISA
786-0 = assay: Antiproliferative activity against human 786-0 cells after 72 hrs by SRB or MTT assay; assay type: functional, cell-based; conditions: 786-0, 72 h
How it was run: (§3)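 Cells seeded, exposed next day to a range of concentrations for 72 h. Growth read by sulforhodamine B or MTT. IC50 from four-parameter concentration-response fit. Each concentration tested at least in triplicate, with at least 2 experiments.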

[9] = Antiproliferative activity against human NCI-H3122 cells after 72 hrs by SRB or MTT assay; assay type: functional, cell-based; conditions: NCI-H3122, 72 h; how it was run: as §3
NCI-H226 = assay: Antiproliferative activity against human NCI-H226 cells after 72 hrs by SRB or MTT assay; assay type: functional, cell-based; conditions: NCI-H226, 72 h; how it was run: as §3
[10] = Antiproliferative activity against human Calu3 cells after 72 hrs by SRB or MTT assay; assay type: functional, cell-based; conditions: Calu-3, 72 h; how it was run: as §3
[11] = Antiproliferative activity against human SPCA1 cells after 72 hrs by SRB or MTT assay; assay type: functional, cell-based; conditions: SPCA1, 72 h; how it was run: as §3
[12] = Antiproliferative activity against human SNU16 cells after 72 hrs by SRB or MTT assay; assay type: functional, cell-based; conditions: SNU-16, 72 h; how it was run: as §3
MDA-MB-231 = assay: Antiproliferative activity against human MDA-MB-231 cells after 72 hrs by SRB or MTT assay; assay type: functional, cell-based; conditions: MDA-MB-231, 72 h; how it was run: as §3
[13] = Antitumor activity against human MKN45 cells xenografted in athymic nude mouse assessed as tumor growth inhibition at 25 mg/kg, po bid for 21 days measured twice a week during compound dosing relative to control; assay type: functional; conditions: MKN-45, po, 504 h, read-out: TGI
How it was run: (§4)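 Nude mice bearing s.c. tumours. Cells were first grown s.c. to 700–800 mm³, then 1.5 mm³ fragments were transplanted s.c. into the right flank. Mice were randomised at 100–200 mm³ (n=6 treated, n=12 vehicle) and dosed orally twice daily for 21 days. Caliper measurement twice weekly; TV = length×width²/2. TGI taken on the final day versus vehicle; Student's t test.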

[14] = Antitumor activity against human MKN45 cells xenografted in athymic nude mouse assessed as tumor growth inhibition at 12.5 mg/kg, po bid for 21 days measured twice a week during compound dosing relative to control; assay type: functional; conditions: MKN-45, po, 504 h, read-out: TGI; how it was run: as §4
[15] = Selectivity ratio of IC50 for human Bel7404 cells to IC50 for human EBC1 cells; assay type: ADME, cell-based; how it was run: as §1
[16] = Selectivity ratio of IC50 for human SMMC7721 cells to IC50 for mouse BAF3 cells expressing TPR-MET; assay type: ADME, cell-based
[17] = Selectivity ratio of IC50 for human NCI-HCC827 cells to IC50 for mouse BAF3 cells expressing TPR-MET; assay type: ADME, cell-based
How it was run: (§5)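 Each cell line was seeded in 96-well plates, then exposed the next day to a range of compound concentrations for 72 h. Growth was read by SRB or MTT assay, and IC50 was fitted by a four-parameter concentration-response curve. Each concentration was run at least in triplicate, in at least 2 experiments. BaF3/TPR-Met are murine pre-B BaF3 cells transfected with TPR-MET cDNA and selected in puromycin.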

[18] = Selectivity ratio of IC50 for human NCI-H1299 cells to IC50 for human EBC1 cells; assay type: ADME, cell-based; how it was run: as §1
[19] = Selectivity ratio of IC50 for human NCI-H661 cells to IC50 for human MKN45 cells; assay type: ADME, cell-based; conditions: mkn-45; how it was run: as §1
[20] = Selectivity ratio of IC50 for human Calu3 cells to IC50 for mouse BAF3 cells expressing TPR-MET; assay type: ADME, cell-based; how it was run: as §1
[21] = Selectivity ratio of IC50 for human SGC7901 cells to IC50 for human EBC1 cells; assay type: ADME, cell-based; conditions: sgc-7901; how it was run: as §5
[22] = Selectivity ratio of IC50 for human SPCA4 cells to IC50 for mouse BAF3 cells expressing TPR-MET; assay type: ADME, cell-based; conditions: SPCA4 cells versus BAF3 cells expressing TPR-MET

T1 sequence (P08581 whole entry): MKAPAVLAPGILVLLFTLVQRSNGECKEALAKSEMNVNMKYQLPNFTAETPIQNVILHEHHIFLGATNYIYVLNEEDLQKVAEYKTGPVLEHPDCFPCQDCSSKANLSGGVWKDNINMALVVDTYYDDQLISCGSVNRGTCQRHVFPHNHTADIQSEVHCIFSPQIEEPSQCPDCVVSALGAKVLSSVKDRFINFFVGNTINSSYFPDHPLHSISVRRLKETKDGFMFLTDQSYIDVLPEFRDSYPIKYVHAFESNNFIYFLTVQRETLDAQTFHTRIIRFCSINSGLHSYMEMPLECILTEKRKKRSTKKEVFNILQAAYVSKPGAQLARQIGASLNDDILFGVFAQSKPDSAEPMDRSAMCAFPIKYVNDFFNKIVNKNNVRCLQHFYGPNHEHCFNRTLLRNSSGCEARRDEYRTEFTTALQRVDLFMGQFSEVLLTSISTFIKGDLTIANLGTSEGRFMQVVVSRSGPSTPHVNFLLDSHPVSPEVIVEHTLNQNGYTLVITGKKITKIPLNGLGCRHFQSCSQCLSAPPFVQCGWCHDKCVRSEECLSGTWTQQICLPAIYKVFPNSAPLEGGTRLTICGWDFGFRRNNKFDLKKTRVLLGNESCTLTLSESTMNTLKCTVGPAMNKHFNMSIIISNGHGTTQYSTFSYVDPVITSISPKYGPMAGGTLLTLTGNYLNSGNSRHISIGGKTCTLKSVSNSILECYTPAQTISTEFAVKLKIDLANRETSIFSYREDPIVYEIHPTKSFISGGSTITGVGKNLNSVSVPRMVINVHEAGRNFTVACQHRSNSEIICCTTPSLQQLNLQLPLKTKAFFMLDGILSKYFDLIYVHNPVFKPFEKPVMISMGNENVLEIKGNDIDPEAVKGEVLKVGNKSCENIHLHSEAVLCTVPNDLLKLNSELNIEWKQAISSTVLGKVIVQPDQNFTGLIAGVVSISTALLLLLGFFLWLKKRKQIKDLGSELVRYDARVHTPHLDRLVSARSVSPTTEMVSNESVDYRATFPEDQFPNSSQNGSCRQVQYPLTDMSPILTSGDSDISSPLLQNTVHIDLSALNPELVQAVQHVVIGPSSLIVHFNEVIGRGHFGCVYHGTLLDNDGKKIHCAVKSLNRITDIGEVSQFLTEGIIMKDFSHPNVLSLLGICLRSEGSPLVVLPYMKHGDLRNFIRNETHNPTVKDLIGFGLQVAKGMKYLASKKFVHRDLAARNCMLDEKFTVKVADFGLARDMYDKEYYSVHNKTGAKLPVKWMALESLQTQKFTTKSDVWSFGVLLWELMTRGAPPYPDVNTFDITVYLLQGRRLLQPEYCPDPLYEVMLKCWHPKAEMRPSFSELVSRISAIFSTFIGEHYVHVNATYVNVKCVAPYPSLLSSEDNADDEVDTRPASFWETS
Sequence of TPR/MET fusion protein (Mus musculus) (F6ZDS4 whole entry partner, the tested form may be a part): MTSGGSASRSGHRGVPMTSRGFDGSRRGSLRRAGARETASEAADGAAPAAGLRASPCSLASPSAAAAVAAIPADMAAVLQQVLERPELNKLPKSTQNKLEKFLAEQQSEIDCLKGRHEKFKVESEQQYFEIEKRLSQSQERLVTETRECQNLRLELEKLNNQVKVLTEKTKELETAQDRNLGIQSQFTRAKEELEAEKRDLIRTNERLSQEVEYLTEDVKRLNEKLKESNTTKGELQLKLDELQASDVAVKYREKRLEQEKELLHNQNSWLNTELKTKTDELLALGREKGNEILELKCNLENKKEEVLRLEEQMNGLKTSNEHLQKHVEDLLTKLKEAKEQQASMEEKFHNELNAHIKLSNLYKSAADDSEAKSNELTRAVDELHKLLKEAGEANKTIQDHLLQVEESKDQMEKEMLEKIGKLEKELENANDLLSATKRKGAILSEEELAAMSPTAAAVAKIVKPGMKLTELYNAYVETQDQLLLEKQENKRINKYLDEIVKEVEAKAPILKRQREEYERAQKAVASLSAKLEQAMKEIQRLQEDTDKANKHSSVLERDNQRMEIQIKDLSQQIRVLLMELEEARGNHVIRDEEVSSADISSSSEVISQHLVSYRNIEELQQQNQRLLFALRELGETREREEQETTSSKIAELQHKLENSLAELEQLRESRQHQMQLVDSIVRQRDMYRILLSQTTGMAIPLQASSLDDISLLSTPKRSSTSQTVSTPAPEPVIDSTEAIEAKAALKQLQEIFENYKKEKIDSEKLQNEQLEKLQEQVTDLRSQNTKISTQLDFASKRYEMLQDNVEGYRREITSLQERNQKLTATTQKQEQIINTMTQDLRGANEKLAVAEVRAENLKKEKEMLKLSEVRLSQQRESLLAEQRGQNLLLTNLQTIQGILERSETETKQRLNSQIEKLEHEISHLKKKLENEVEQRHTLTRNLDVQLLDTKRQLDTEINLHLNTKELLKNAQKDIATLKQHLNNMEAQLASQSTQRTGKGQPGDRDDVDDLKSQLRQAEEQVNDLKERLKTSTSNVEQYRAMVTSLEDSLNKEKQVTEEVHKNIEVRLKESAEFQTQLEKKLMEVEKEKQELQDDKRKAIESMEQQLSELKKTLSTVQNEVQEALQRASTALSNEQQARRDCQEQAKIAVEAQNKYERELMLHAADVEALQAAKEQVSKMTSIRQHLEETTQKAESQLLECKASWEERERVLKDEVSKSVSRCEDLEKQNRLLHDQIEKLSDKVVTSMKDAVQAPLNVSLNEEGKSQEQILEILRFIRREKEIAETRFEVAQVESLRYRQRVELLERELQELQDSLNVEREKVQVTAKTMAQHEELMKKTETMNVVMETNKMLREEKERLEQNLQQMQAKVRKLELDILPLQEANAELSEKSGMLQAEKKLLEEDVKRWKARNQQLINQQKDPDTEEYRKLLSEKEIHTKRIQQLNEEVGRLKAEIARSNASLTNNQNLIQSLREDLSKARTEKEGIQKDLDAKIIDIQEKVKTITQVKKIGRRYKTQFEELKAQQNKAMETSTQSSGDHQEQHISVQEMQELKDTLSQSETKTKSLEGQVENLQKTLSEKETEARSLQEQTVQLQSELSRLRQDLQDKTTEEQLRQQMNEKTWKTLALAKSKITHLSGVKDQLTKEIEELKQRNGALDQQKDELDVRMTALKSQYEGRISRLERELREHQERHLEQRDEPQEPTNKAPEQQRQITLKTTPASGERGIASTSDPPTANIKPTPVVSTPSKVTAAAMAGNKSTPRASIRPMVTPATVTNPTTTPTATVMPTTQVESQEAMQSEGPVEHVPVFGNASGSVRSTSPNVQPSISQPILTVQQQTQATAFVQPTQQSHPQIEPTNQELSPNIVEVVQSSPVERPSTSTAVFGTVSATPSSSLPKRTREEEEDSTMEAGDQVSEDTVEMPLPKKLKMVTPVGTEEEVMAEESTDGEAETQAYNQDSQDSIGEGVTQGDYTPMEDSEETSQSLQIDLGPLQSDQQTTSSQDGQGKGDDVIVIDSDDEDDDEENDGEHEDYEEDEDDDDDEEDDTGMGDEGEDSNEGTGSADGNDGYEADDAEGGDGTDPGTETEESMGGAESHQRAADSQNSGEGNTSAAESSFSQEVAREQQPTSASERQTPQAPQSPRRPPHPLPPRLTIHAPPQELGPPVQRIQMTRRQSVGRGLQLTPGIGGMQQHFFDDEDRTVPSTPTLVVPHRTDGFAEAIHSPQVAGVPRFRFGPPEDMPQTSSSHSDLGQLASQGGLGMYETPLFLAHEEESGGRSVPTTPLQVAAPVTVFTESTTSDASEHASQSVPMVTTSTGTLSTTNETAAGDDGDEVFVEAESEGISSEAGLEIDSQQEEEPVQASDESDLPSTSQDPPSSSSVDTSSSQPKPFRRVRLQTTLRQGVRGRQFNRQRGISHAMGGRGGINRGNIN
Sequence of TPR/MET fusion protein (Mus musculus) (P16056 25-1379 limits assumed): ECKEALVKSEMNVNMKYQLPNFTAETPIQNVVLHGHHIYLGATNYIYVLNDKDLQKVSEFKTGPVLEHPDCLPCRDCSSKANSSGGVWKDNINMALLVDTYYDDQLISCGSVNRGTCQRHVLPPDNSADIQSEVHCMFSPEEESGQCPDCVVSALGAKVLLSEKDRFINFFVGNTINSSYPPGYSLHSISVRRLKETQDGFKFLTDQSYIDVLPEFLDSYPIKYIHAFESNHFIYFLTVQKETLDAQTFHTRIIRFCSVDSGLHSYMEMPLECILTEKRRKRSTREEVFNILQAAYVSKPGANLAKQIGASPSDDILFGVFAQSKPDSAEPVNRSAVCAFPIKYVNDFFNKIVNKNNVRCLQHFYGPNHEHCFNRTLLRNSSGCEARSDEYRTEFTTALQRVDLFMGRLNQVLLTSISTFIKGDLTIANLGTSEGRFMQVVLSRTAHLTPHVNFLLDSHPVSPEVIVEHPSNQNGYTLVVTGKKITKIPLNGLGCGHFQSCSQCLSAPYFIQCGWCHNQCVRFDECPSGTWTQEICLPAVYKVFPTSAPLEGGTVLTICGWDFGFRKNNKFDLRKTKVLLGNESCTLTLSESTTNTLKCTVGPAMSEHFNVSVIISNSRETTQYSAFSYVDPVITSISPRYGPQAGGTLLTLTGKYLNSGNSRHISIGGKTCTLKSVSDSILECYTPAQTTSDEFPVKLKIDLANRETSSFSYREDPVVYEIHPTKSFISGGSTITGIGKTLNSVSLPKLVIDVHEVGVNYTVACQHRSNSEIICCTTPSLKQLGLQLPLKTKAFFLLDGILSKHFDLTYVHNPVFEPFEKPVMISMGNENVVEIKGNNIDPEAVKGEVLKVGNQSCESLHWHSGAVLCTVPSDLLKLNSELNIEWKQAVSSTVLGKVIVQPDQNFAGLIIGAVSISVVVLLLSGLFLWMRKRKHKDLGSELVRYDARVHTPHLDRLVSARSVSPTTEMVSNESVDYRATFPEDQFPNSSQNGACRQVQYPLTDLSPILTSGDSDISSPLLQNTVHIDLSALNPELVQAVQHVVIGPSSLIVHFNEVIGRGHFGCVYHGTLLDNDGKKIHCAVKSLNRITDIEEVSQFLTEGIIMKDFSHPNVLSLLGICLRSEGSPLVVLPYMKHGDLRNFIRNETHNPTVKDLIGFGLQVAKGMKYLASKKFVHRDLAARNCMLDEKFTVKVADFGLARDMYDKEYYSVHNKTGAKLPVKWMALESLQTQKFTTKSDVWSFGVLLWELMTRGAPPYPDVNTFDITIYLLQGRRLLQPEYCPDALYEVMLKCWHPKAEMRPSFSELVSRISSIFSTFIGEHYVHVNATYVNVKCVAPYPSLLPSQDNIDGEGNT

bioavailability [1]: 48.3% | inhibition [4]: 12.3% | inhibition [5]: Active | inhibition [6]: Active | inhibition [7]: Active | IC50 [8]: > 1 µM | IC50 (786-0): > 10 µM | IC50 (NCI-H226): > 10 µM | IC50 (MDA-MB-231): > 10 µM
Structure (SMILES): Fc1ccc(-c2cnc3nnc(C(F)(F)c4ccc5ncccc5c4)n3n2)cc1
Ratio IC50 [2]: 10000 | Ratio IC50 [3]: 10000 | IC50 [9]: > 10 µM | IC50 [10]: > 10 µM | IC50 [11]: > 10 µM | IC50 [12]: > 10 µM | inhibition in vivo at 25 mg/kg [13]: 96.5% | inhibition in vivo at 12.5 mg/kg [14]: 80.1% | Ratio IC50 [15]: 10000 | Ratio IC50 [16]: 10000 | Ratio IC50 [17]: 10000 | Ratio IC50 [18]: 10000 | Ratio IC50 [19]: > 10000 | Ratio IC50 [20]: > 10000 | Ratio IC50 [21]: > 10000 | selectivity ratio [22]: > 10000
